From PubChem BioAssay
In the library only some 4.5% were active in any assay of this set; here they are far more common.
MrgX1 antag: antagonists of human MrgX1 receptor, primary screen, HEK293 cells, Fluo-4 calcium flux. AID 588676, 2011. BAM8-22 antagonism; stronger effect = lower value. 1.3% of 310,000 active. B-score at 10 µM. Mas-related G-protein coupled receptor member X1 (Homo sapiens), Q96LB2;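 active = calcium-response B-score plate-corrected more than 3 library SD below zero, starting fluorescence within 5 deviations, no agonist response on first addition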;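 also: peak minus trough fluorescence over baseline after final BAM8-22 challenge near maximal dose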
Target sequence (Q96LB2 whole entry, looked up): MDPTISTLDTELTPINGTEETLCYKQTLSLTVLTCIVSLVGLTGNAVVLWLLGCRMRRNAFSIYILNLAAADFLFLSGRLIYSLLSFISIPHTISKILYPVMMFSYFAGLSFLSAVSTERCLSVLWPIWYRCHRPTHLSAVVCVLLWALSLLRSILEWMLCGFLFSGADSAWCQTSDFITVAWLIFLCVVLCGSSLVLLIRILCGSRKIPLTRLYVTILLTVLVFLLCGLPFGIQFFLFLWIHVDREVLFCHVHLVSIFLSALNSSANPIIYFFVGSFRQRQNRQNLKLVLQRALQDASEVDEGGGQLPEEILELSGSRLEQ
MrgX1 ag: agonists of human MrgX1 receptor, primary screen, HEK293 cells, Fluo-4 calcium flux; Mas-related G-protein coupled receptor member X1 (Homo sapiens), Q96LB2; 0.44% of 310,000 active; AID 588627, 2011; B-score at 10 µM; Fluo-4 calcium fluorescence, agonist mode; stronger effect = higher value;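 active = calcium response B-score plate-corrected fluorescence ratio at least 3 library SD, with starting fluorescence B-score inside 5 SD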
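Assay system: stable human MrgX1 HEK293 cell line. Quantity: 15,000 cells per well. Schedule: cells plated overnight, dye loaded 0.5 h 37 °C, 0.5 h room temperature. Detection: Fluo-4 NW calcium-flux fluorescence, kinetic read. Read-out basis: peak-minus-minimum fluorescence over baseline, converted to B scores. Control set: positive and negative control wells on each plate.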
PHOSPHO1 block: PubChem AID 1565 | Phosphoethanolamine/phosphocholine phosphatase (Homo sapiens), Q8TCT1 | recombinant PHOSPHO1, absorbance phosphatase assay | inhibition, % at 13.3 µM | 1.1% of 290,000 active; in the data active = inhibition above about 60%
RGS4 inh: RGS4 inhibitors, primary screen, cell-based, HEK293 M3R inducible RGS4, calcium flux; Fluo-4 calcium flux; stronger effect = higher value; triggered by carbachol at its EC20; Regulator of G-protein signaling 4 (Homo sapiens), P49798; 0.45% of 310,000 active; B-score at 10 µM;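 active = B-score, a plate-corrected calcium signal, over three deviations above library mean, with baseline fluorescence within five deviations of library mean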;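 also: RGS4 expression induced by doxycycline in cells with stable M3 receptor; B-score is computed from the integrated fluorescence ratio over baseline after carbachol; higher B-score means a larger calcium signal and so more RGS4 inhibition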
Target sequence (P49798 whole entry, looked up): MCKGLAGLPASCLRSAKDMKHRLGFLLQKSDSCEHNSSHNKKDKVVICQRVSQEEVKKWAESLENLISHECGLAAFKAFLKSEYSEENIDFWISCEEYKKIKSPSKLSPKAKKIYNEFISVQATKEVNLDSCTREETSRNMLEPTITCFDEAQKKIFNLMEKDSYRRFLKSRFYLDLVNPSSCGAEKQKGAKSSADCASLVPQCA
MrgX1 PAM: positive allosteric modulators of MrgX1, primary screen, HEK293 cells, Fluo-4 calcium flux; FDSS; stronger effect = higher value; B-score at 10 µM; 0.63% of 310,000 active; AID 588675, 2011;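 active = plate-corrected calcium response at least 3 library SD above typical, normal starting fluorescence, not activating the receptor alone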;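 also: compound read alongside a low EC10 to EC30 dose of BAM8-22 agonist; peak minus trough fluorescence over baseline measured at the second addition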
RGS4 pot: RGS4 potentiators or activators, primary screen, cell-based, HEK293 M3R inducible RGS4, calcium flux. carbachol calcium flux Fluo4; stronger effect = lower value. B-score at 10 µM. 0.92% of 310,000 active. AID 463111, 2010;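 active = B-score of the integrated calcium signal more than 4 SD below the library mean, with starting fluorescence not abnormally high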;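 also: negative B-score means reduced calcium response which marks RGS4 activation or potentiation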
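Test system: HEK293 cells with stable M3R and inducible RGS4; also added: carbachol at ECmax as muscarinic agonist stimulus; schedule: dye loading 30 min 37 °C, buffer rest 30 min RT; technique: kinetic calcium fluorescence imaging with Fluo4-AM dye, 2 µM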
Numbers without * were called inactive.

Screening COc1ccc(-n2c(COc3ccc(C)cc3)n[nH]c2=S)cc1 returned MrgX1 antag inactive, MrgX1 ag inactive, PHOSPHO1 block -85, RGS4 inh inactive, MrgX1 PAM inactive and RGS4 pot inactive.
COc1ccc(-c2csc(NC(=O)c3ccc(C(C)(C)C)cc3)c2C(=O)O)cc1 was read as MrgX1 antag inactive, MrgX1 ag inactive, RGS4 inh inactive, MrgX1 PAM 14* and RGS4 pot inactive.
CCCCNc1nnc(SCC(=O)c2c[nH]c3ccccc23)s1 was read as MrgX1 antag inactive, MrgX1 ag inactive, PHOSPHO1 block 8, RGS4 inh inactive, MrgX1 PAM inactive and RGS4 pot inactive.
`O=C(O)c1ccc(Nc2nc3ccc(Cl)cc3[nH]2)cc1` gave MrgX1 antag inactive, MrgX1 ag inactive, PHOSPHO1 block 41, RGS4 inh inactive, MrgX1 PAM inactive and RGS4 pot inactive.
COCC(C)n1c(C)cc(C(=O)CSc2nnc(N)s2)c1C (stereo not drawn) was read as MrgX1 antag inactive, MrgX1 ag inactive, PHOSPHO1 block 99*, RGS4 inh inactive, MrgX1 PAM inactive and RGS4 pot inactive.
CCCC(=O)N(c1ccc2oc(=O)sc2c1)S(=O)(=O)c1cccs1 was read as MrgX1 antag inactive, MrgX1 ag inactive, PHOSPHO1 block 95* and MrgX1 PAM inactive.
Cc1nc2ccccc2c2oc(C(=O)NC3CC3)cc12 was read as MrgX1 antag inactive, MrgX1 ag inactive, PHOSPHO1 block 3, RGS4 inh inactive, MrgX1 PAM inactive and RGS4 pot inactive.
CCc1nn(C)c(-c2n[nH]c(=S)n2N)c1Cl was read as MrgX1 antag inactive, MrgX1 ag inactive, PHOSPHO1 block 62*, RGS4 inh inactive, MrgX1 PAM inactive and RGS4 pot inactive.
CCCCCOc1ccc(Br)cc1CSC(=N)N was read as PHOSPHO1 block 7, RGS4 inh inactive and RGS4 pot inactive.
For Cc1ccc(NC(=O)NNC(=O)C2CC(c3cccnc3)=NO2)cc1 (stereo not drawn) the results were MrgX1 antag inactive, MrgX1 ag inactive, PHOSPHO1 block 26, RGS4 inh inactive, MrgX1 PAM inactive and RGS4 pot inactive.
Cc1ccc(S(=O)(=O)N2[C@@H](c3cccc(Cl)c3)C(C(=O)O)=CC[C@H]2c2ccc3c(c2)OCO3)cc1 was read as MrgX1 antag inactive, MrgX1 ag inactive and MrgX1 PAM 7*.
`CN(CC(=O)Nc1ccccc1Br)C(=O)c1cc(S(=O)(=O)N(C)C)ccc1N1CCCC1` gave MrgX1 antag inactive, MrgX1 ag inactive, RGS4 inh inactive, MrgX1 PAM inactive and RGS4 pot inactive.
`c1ccc(COC2CCCN(Cc3nc(-c4cnccn4)no3)C2)nc1` (stereo not drawn) gave MrgX1 antag inactive, MrgX1 ag inactive, PHOSPHO1 block 61*, RGS4 inh inactive, MrgX1 PAM inactive and RGS4 pot inactive.
`CCCCCCCCCCCC(=O)N1CC(=O)NC(=O)C1` gave MrgX1 antag inactive, MrgX1 ag inactive, PHOSPHO1 block 23, RGS4 inh inactive, MrgX1 PAM inactive and RGS4 pot inactive.
`CCOc1ccc(NC(=O)COC(=O)C23CC4CC(CC(C4)C2)C3)c([N+](=O)[O-])c1` gave MrgX1 antag inactive, MrgX1 ag inactive, PHOSPHO1 block -6, RGS4 inh inactive, MrgX1 PAM inactive and RGS4 pot inactive.
COc1ccc(C(=O)NNC(=O)CSc2nc3c([nH]2)c(=O)n(C)c(=O)n3C)cc1 was read as MrgX1 antag -4.6*, MrgX1 ag inactive, PHOSPHO1 block 37, RGS4 inh inactive, MrgX1 PAM inactive and RGS4 pot inactive.
Cc1c(OC(C)C(=O)NCCCN2CCOCC2)ccc2c3c(c(=O)oc12)CCC3 (stereo not drawn) was read as MrgX1 antag inactive, MrgX1 ag inactive, PHOSPHO1 block 41, RGS4 inh inactive, MrgX1 PAM inactive and RGS4 pot inactive.
CSc1ccc(CN(C)Cc2nc3ccccc3c(=O)[nH]2)cc1 was read as MrgX1 antag inactive, MrgX1 ag inactive, PHOSPHO1 block -8, RGS4 inh inactive, MrgX1 PAM inactive and RGS4 pot inactive.
O=C(Nc1ccccc1Cl)Oc1ccc(-c2ccccc2)cc1 was read as MrgX1 antag inactive, MrgX1 ag inactive, PHOSPHO1 block 30, RGS4 inh inactive, MrgX1 PAM inactive and RGS4 pot inactive.
For Cc1ccc(C2CC2c2n[nH]c(=S)n2-c2ccc(C)cc2)cc1 (stereo not drawn) the results were MrgX1 antag inactive, MrgX1 ag inactive, PHOSPHO1 block 90*, RGS4 inh inactive, MrgX1 PAM inactive and RGS4 pot inactive.
`COc1ccc(C2SCCN2C(=S)Nc2cccc(C(F)(F)F)c2)cc1` (stereo not drawn) gave MrgX1 antag -5.3*, MrgX1 ag inactive, PHOSPHO1 block 12, RGS4 inh inactive, MrgX1 PAM inactive and RGS4 pot inactive.
O=C1ON=C(c2ccccc2)/C1=C\c1ccco1 was read as MrgX1 antag inactive, MrgX1 ag inactive, PHOSPHO1 block 33, RGS4 inh inactive, MrgX1 PAM inactive and RGS4 pot inactive.
For CC1CCCCN1S(=O)(=O)c1ccc([N+](=O)[O-])cc1 (stereo not drawn) the results were MrgX1 antag inactive, MrgX1 ag inactive, PHOSPHO1 block -21, RGS4 inh inactive, MrgX1 PAM inactive and RGS4 pot inactive.
For CC(C)[C@H](NC(=O)C1CCN(C(=O)[C@H](Cc2ccccc2)NC(=O)OC(C)(C)C)CC1)C(=O)O the results were MrgX1 antag inactive, MrgX1 ag inactive, PHOSPHO1 block 61*, RGS4 inh inactive, MrgX1 PAM inactive and RGS4 pot inactive.
For C=CCOc1ccccc1CNCCc1ccc(S(N)(=O)=O)cc1 the results were MrgX1 antag inactive, MrgX1 ag inactive, PHOSPHO1 block -17, RGS4 inh inactive, MrgX1 PAM inactive and RGS4 pot inactive.
